From ChEMBL document CHEMBL1152654, “Development of a highly water-soluble peptide-based human neutrophil elastase inhibitor; AE-3763 for treatment of acute organ injury” (Bioorg Med Chem, 2009)
Active and inactive are the calls of the source. No cut-off for these calls is given here.

How the values were obtained:
Hamster [1] = assay: Inhibition of human neutrophil elastase-induced lung hemorrhage in hamster at 10 mg/kg/hr, iv administered as infusion; assay type: functional; conditions: Cricetinae
In short: (§1)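 Hamster lung hemorrhage induced by HNE instillation, with compound delivered by iv infusion over more than 70 min. BALF collected 1 h after HNE and centrifuged; supernatant absorbance at 414 nm used as hemorrhage measure; % inhibition reported.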

Hamster [2] = assay: Inhibition of human neutrophil elastase-induced lung hemorrhage in hamster at 3 mg/kg/hr, iv administered as infusion; assay type: functional; conditions: Cricetinae; in short: as §1
Hamster [3] = assay: Inhibition of human neutrophil elastase-induced lung hemorrhage in hamster at 3 mg/kg, iv administered as bolus dose; assay type: functional; conditions: Cricetinae
In short: (§2)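 Hamster lung hemorrhage induced by HNE instillation; compound given as iv bolus. One hour after HNE, BALF collected and centrifuged; supernatant absorbance at 414 nm taken as hemorrhage; % inhibition reported.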

Hamster [4] = assay: Inhibition of human neutrophil elastase-induced lung hemorrhage in hamster at 10 mg/kg, iv administered as bolus dose; assay type: functional; conditions: Cricetinae; in short: as §2
Hamster [5] = assay: Inhibition of human neutrophil elastase-induced lung hemorrhage in hamster at 1 mg/kg/hr, iv administered as infusion; assay type: functional; conditions: Cricetinae; in short: as §1
Hamster [6] = assay: Inhibition of human neutrophil elastase-induced lung hemorrhage in hamster at 30 mg/kg, iv administered as bolus dose; assay type: functional; conditions: Cricetinae; in short: as §2
Hamster [7] = assay: Inhibition of human neutrophil elastase-induced lung hemorrhage in iv dosed hamster administered as bolus dose; assay type: functional; conditions: Cricetinae; in short: as §2
Mus musculus [8] = assay: Toxicity in mouse assessed as overt effects up to 300 mg/kg, iv; assay type: organism-based; design: dose 300 mg/kg, route intravenous; conditions: in vivo
Hamster [9] = assay: Inhibition of human neutrophil elastase-induced lung hemorrhage in iv dosed hamster administered as infusion; assay type: functional, Cricetinae; in short: as §1
Hamster [10] = assay: Antiinflammatory activity in iv dosed hamster assessed as inhibition of LPS-induced lung edema; assay type: functional, Cricetinae
In short: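 Hamsters given LPS intratracheally; jugular-vein infusion started immediately after LPS and continued up to 6 h. Whole-lung wet weight measured at 6 h after LPS and corrected for each animal's body weight.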

Mus musculus [11] = species: Mus musculus; conditions: C3H/HeN, 10 to 100 mg/kg
[12] = Aqueous solubility in water; assay type: physicochemical

SMILES	inhibition in vivo at 10 mg/kg/hr (Hamster [1])	inhibition in vivo at 3 mg/kg/hr (Hamster [2])	inhibition in vivo at 3 mg/kg (Hamster [3])	inhibition in vivo at 10 mg/kg (Hamster [4])	inhibition in vivo at 1 mg/kg/hr (Hamster [5])	also measured
COC(=O)C(=O)[C@@H](NC(=O)[C@@H]1CCCN1C(=O)[C@@H](NC(=O)CN1CCN(CC(=O)O)C(=O)C1=O)C(C)C)C(C)C	94%	48%				
CC(C)[C@H](NC(=O)[C@@H]1CCCN1C(=O)[C@@H](NC(=O)Cn1ccc(=O)n(CC(=O)O)c1=O)C(C)C)C(=O)c1nc2ccccc2o1	93%	62%	24%	66%	50%	inhibition in vivo at 30 mg/kg (Hamster [6]): 97%
CC(C)[C@H](NC(=O)[C@@H]1CCCN1C(=O)[C@@H](NC(=O)CN1CCN(CC(=O)O)C1=O)C(C)C)C(=O)c1nc2ccccc2o1	90%	31%	22%	68%	25%	
CC(C)[C@H](NC(=O)[C@@H]1CCCN1C(=O)[C@@H](NC(=O)Cn1c(=O)ccn(CC(=O)O)c1=O)C(C)C)C(=O)c1nc2ccccc2o1			34%	47%		inhibition in vivo at 30 mg/kg (Hamster [6]): 94%
CC(C)[C@H](NC(=O)[C@@H]1CCCN1C(=O)[C@@H](NC(=O)Cn1ccc(=O)n(CC(=O)O)c1=O)C(C)C)C(=O)C(=O)NCc1ccccc1	90%	78%			32%	
CC(C)[C@H](NC(=O)[C@@H]1CCCN1C(=O)[C@@H](NC(=O)CN1C(=O)N(CC(=O)O)C(=O)C1(C)C)C(C)C)C(=O)c1nc2ccccc2o1			40%	42%		
CC(C)[C@H](NC(=O)[C@@H]1CCCN1C(=O)[C@@H](NC(=O)CN1CC(=O)N(CC(=O)O)CC1=O)C(C)C)C(=O)c1nc2ccccc2o1	90%	73%	20%	67%	55%	
CC(C)[C@H](NC(=O)[C@@H]1CCCN1C(=O)[C@@H](NC(=O)CN1CCN(CC(=O)O)CC1)C(C)C)C(=O)c1nc2ccccc2o1	87%	48%	44%	70%	34%	
Cc1nn(CC(=O)N[C@H](C(=O)N2CCC[C@H]2C(=O)N[C@H](C(=O)c2nc3ccccc3o2)C(C)C)C(C)C)c(=O)n(CC(=O)O)c1=O				48%		
CC(C)[C@H](NC(=O)[C@@H]1CCCN1C(=O)[C@@H](NC(=O)CN1CCN(CC(=O)O)C(=O)C1=O)C(C)C)C(=O)C(=O)NCc1ccccc1	89%	47%			31%	
CC(C)[C@H](NC(=O)[C@@H]1CCCN1C(=O)[C@@H](NC(=O)CN1CCC(=O)N(CC(=O)O)C1=O)C(C)C)C(=O)c1nc2ccccc2o1			38%	34%		
CC(C)[C@H](NC(=O)[C@@H]1CCCN1C(=O)[C@@H](NC(=O)COc1ccc(OCC(=O)O)cc1)C(C)C)C(=O)c1nc2ccccc2o1				38%		inhibition in vivo at 30 mg/kg (Hamster [6]): 56%
CC(C)[C@H](NC(=O)[C@@H]1CCCN1C(=O)[C@@H](NC(=O)CN1CCN(CC(=O)O)C(=O)C1=O)C(C)C)C(=O)c1nc2ccccc2o1	95%	76%	57%	88%	41%	
CC(C)[C@H](NC(=O)[C@@H]1CCCN1C(=O)[C@@H](NC(=O)CN1C(=O)CN(CC(=O)O)C1=O)C(C)C)C(=O)c1nc2ccccc2o1	53%	57%	37%	72%	39%	inhibition in vivo at 30 mg/kg (Hamster [6]): 81%
CC(C)[C@H](NC(=O)[C@@H]1CCCN1C(=O)[C@@H](NC(=O)CN1CC(=O)N(CC(=O)O)C1=O)C(C)C)C(=O)c1nc2ccccc2o1	78%	44%	32%	67%	-7%	inhibition in vivo at 30 mg/kg (Hamster [6]): 91%
CC(C)[C@H](NC(=O)[C@@H]1CCCN1C(=O)[C@@H](NC(=O)Cn1ncc(=O)n(CC(=O)O)c1=O)C(C)C)C(=O)c1nc2ccccc2o1			14%	33%		
CC(C)[C@H](NC(=O)[C@@H]1CCCN1C(=O)[C@@H](NC(=O)CN1C(=O)N(CC(=O)O)C(C)(C)C1=O)C(C)C)C(=O)c1nc2ccccc2o1			20%	59%		
COC(=O)C(=O)[C@@H](NC(=O)[C@@H]1CCCN1C(=O)[C@@H](NC(=O)Cn1ccc(=O)n(CC(=O)O)c1=O)C(C)C)C(C)C	94%	43%			32%	
CC(C)[C@H](NC(=O)CN1CCN(CC(=O)O)C1=O)C(=O)N1CCC[C@H]1C(=O)N[C@H](C(=O)C(F)(F)F)C(C)C	97%	84%			45%	ED50 (Hamster [7]): 1.2 mg/kg; Activity (Mus musculus [8]): Non-toxic; ED50 (Hamster [9]): 0.42 mg/kg/h; MED (Hamster [10]): 3 mg/kg/h; inhibition (Mus musculus [11]): Active; solubility [12]: > 1000 mg/mL
Cc1cn(CC(=O)N[C@H](C(=O)N2CCC[C@H]2C(=O)N[C@H](C(=O)c2nc3ccccc3o2)C(C)C)C(C)C)c(=O)n(CC(=O)O)c1=O	56%	38%	39%	70%	33%	inhibition in vivo at 30 mg/kg (Hamster [6]): 92%
CC(C)[C@H](NC(=O)Cn1ccc(=O)n(CC(=O)O)c1=O)C(=O)N1CCC[C@H]1C(=O)N[C@H](C(=O)C(F)(F)F)C(C)C (mixture of isomers)	79%	7.6%			-1.2%	
